Source: ChEMBL document CHEMBL3769385 (J Med Chem, 2016)

What was measured:
[1] = target: T1, 5-hydroxytryptamine receptor 2B (Homo sapiens, UniProt P41595); test: Agonist activity at recombinant human 5HT2B receptor expressed in Flp-In-293 cells assessed as calcium flux by FLIPR assay relative to 5-HT; format: functional, cell-based
[2] = target: T2, 5-hydroxytryptamine receptor 2A (Homo sapiens, UniProt P28223); test: Agonist activity at human 5HT2A receptor expressed in Flp-In-293 cells assessed as calcium flux by FLIPR assay relative to 5-HT; format: functional, cell-based
T2 sequence (P28223 whole entry): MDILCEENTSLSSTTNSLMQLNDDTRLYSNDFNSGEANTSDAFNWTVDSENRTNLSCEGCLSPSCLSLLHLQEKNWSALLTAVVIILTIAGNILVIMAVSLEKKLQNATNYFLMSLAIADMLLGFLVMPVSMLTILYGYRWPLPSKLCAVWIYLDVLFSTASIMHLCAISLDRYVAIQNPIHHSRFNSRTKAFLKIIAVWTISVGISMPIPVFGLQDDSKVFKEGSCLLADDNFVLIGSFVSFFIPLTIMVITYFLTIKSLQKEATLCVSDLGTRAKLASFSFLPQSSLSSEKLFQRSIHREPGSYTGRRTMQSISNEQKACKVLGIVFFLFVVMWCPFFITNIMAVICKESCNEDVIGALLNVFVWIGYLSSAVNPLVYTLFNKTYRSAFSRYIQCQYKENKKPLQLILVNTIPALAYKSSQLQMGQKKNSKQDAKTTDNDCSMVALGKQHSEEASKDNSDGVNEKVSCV

[3] = target: T3, 5-hydroxytryptamine receptor 2C (Homo sapiens) (UniProt P28335); test: Agonist activity at recombinant human 5HT2C-INI receptor expressed in Flp-In-293 cells assessed as calcium flux by FLIPR assay relative to 5-HT; format: functional, cell-based
T3 sequence (whole entry): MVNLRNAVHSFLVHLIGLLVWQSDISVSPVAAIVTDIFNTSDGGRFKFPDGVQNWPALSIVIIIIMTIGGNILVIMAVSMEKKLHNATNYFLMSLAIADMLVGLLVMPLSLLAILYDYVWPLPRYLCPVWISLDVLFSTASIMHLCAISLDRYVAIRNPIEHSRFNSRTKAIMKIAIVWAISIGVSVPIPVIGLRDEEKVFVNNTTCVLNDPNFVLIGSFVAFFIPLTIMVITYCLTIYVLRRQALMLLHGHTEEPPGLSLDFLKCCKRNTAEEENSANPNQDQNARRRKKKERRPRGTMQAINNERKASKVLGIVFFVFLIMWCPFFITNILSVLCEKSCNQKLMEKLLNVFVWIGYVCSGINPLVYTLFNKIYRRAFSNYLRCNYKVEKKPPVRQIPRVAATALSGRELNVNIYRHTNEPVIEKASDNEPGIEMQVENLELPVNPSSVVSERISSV

[4] = target: Serotonin 2 receptors; 5-HT2a & 5-HT2c (Homo sapiens) (UniProt P28223+P28335); test: Selectivity ratio of EC50 for recombinant human 5HT2A receptor to EC50 for recombinant human 5HT2C-INI receptor
Chain of Serotonin 2 receptors; 5-HT2a & 5-HT2c (Homo sapiens) (P28223 whole entry, looked up, one chain of several): as the sequence (P28223 whole entry) above

[5] = species on record: Homo sapiens; test: Selectivity ratio of EC50 for recombinant human 5HT2B receptor to EC50 for recombinant human 5HT2C-INI receptor
Summary of the method: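 Calcium flux measured by FLIPR in Flp-In-293 cells stably expressing human 5-HT2B or 5-HT2C-INI receptors.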

[6] = target: T2, 5-hydroxytryptamine receptor 2A
[7] = target: T1, 5-hydroxytryptamine receptor 2B
[8] = target: T4, 5-hydroxytryptamine receptor 2C (Homo sapiens, UniProt P28335); test: Agonist activity at recombinant human 5HT2C-INI receptor expressed in Flp-In-293 cells assessed as calcium flux by FLIPR assay; format: functional, cell-based
T4 sequence (P28335 whole entry): T3 sequence (whole entry)

T1 sequence (P41595 whole entry): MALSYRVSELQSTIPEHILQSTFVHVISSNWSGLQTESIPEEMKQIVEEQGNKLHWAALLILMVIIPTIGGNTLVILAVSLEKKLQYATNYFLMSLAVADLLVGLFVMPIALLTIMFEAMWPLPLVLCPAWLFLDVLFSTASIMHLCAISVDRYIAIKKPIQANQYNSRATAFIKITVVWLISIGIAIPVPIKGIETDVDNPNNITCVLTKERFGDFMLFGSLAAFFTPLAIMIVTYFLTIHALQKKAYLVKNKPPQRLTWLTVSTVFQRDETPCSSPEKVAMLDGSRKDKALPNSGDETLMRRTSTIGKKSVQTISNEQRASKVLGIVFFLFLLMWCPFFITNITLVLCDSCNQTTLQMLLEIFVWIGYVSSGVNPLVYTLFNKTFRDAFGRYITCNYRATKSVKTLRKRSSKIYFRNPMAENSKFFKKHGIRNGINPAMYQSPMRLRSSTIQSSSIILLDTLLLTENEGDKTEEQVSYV

SMILES: COc1ccc(Cl)c(F)c1C1CC1CN (single isomer, unassigned; (+)) [listing 1 of 2 here]
- Emax [1]: 52%
- Emax [2]: 85%
- Emax [3]: 92%

SMILES: COc1ccc(F)c(Cl)c1C1CC1CN (single isomer, unassigned; (-))
- Emax [2]: 72%
- Emax [3]: 96%

SMILES: NCC1CC1c1c(OCCF)ccc(F)c1Cl (single isomer, unassigned; (+))
- Emax [3]: 86%

SMILES: COc1ccc(Cl)c(Cl)c1C1CC1CN (single isomer, unassigned; (-))
- Ratio EC50 [4]: 40
- Emax [1]: 53%
- Emax [2]: 88%
- Ratio EC50 [5]: 31
- Emax [3]: 104%

SMILES: C=CCOc1ccc(Cl)c(F)c1C1CC1CN (stereo in doubt; (-)-22d)
- Emax [3]: 87%

SMILES: NCC1CC1c1c(OCCF)ccc(Cl)c1Cl (single isomer, unassigned; (-))
- Emax [3]: 85%

SMILES: NCC1CC1c1cc(Cl)c(F)cc1OCCF (single isomer, unassigned; (+))
- Emax [1]: 39%
- Emax [3]: 87%

SMILES: NCC1CC1c1c(OCCF)ccc(F)c1F (single isomer, unassigned; (-))
- Emax [3]: 78%

SMILES: C=CCOc1ccc(Cl)c(Cl)c1C1CC1CN (single isomer, unassigned; (+))
- Emax [3]: 70%

SMILES: COc1cc(F)c(Cl)cc1C1CC1CN (single isomer, unassigned; (+)) [listing 1 of 2 here]
- EC50 [6]: 81 nM
- EC50 [7]: 25 nM
- EC50 ([8]; read-out: EC50): 7.6 nM
- EC50 ([8]; read-out: pEC50 (converted)): 7.76 nM

SMILES: C=CCOc1cc(F)c(Cl)cc1C1CC1CN (single isomer, unassigned; (-))
- Emax [1]: 22%
- Emax [3]: 77%

SMILES: NCC1CC1c1c(OCCF)ccc(F)c1F (single isomer, unassigned; (+))
- Emax [3]: 96%

SMILES: COc1cc(F)c(F)cc1C1CC1CN (single isomer, unassigned; (+))
- Emax [1]: 69%
- Emax [3]: 108%

SMILES: NCC1CC1c1cc(Cl)c(F)cc1OCCF (stereo in doubt; (-)-21c)
- Emax [1]: 26%
- Emax [3]: 70%

SMILES: COc1cc(F)c(Cl)cc1C1CC1CN (stereo in doubt; (-)-20c) [listing 1 of 2 here]
- EC50 [6]: 235 nM
- EC50 [7]: 329 nM
- EC50 ([8]; read-out: EC50): 16 nM

SMILES: NCC1CC1c1cc(Cl)c(Cl)cc1OCCF (single isomer, unassigned; (+))
- Emax [3]: 87%

SMILES: C=CCOc1ccc(F)c(Cl)c1C1CC1CN (single isomer, unassigned; (+)) [listing 1 of 2 here]
- EC50 ([8]; read-out: pEC50 (converted)): 97.7 nM

SMILES: C=CCOc1ccc(F)c(Cl)c1C1CC1CN (single isomer, unassigned; (-)) [listing 1 of 2 here]
- EC50 ([8]; read-out: EC50): 104 nM

SMILES: NCC1CC1c1c(OCCF)ccc(Cl)c1Cl (single isomer, unassigned; (+))
- Emax [3]: 90%

SMILES: NCC1CC1c1c(OCCF)ccc(Cl)c1F (stereo in doubt; (+)-21d)
- Emax [3]: 86%

SMILES: COc1ccc(Cl)c(F)c1C1CC1CN (single isomer, unassigned; (+)) [listing 2 of 2 here]
- EC50 [6]: 212 nM
- EC50 [7]: 354 nM
- EC50 ([8]; read-out: EC50): 13 nM

SMILES: COc1cc(F)c(Cl)cc1C1CC1CN (stereo in doubt; (-)-20c) [listing 2 of 2 here]
- Emax [1]: 44%
- Emax [2]: 88%
- Emax [3]: 98%

SMILES: COc1cc(F)c(Cl)cc1C1CC1CN (single isomer, unassigned; (+)) [listing 2 of 2 here]
- Emax [1]: 59%
- Emax [2]: 93%
- Emax [3]: 97%

SMILES: C=CCOc1ccc(F)c(F)c1C1CC1CN (single isomer, unassigned; (-))
- Emax [1]: 26%
- Emax [3]: 89%

SMILES: COc1cc(F)c(F)cc1C1CC1CN (single isomer, unassigned; (-)) [listing 1 of 2 here]
- EC50 [6]: 511 nM

SMILES: NCC1CC1c1cc(F)c(F)cc1OCCF (single isomer, unassigned; (-))
- Emax [3]: 73%

SMILES: COc1ccc(Cl)c(F)c1C1CC1CN (single isomer, unassigned; (-))
- Emax [1]: 64%
- Emax [2]: 86%
- Emax [3]: 93%

SMILES: C=CCOc1ccc(F)c(Cl)c1C1CC1CN (single isomer, unassigned; (+)) [listing 2 of 2 here]
- Emax [3]: 92%

SMILES: COc1ccc(F)c(Cl)c1C1CC1CN (stereo in doubt; (+)-20g)
- Emax [2]: 77%
- Emax [3]: 89%

SMILES: C=CCOc1ccc(F)c(F)c1C1CC1CN (single isomer, unassigned; (+))
- Emax [1]: 35%
- Emax [3]: 100%

SMILES: NCC1CC1c1cc(F)c(F)cc1OCCF (single isomer, unassigned; (+))
- Emax [3]: 95%

SMILES: COc1ccc(F)c(F)c1C1CC1CN (single isomer, unassigned; (+)) [listing 1 of 2 here]
- EC50 [6]: 437 nM
- EC50 [7]: 209 nM
- EC50 ([8]; read-out: EC50): 9.5 nM

SMILES: C=CCOc1cc(F)c(Cl)cc1C1CC1CN (single isomer, unassigned; (+)) [listing 1 of 2 here]
- EC50 [7]: 1000 nM

SMILES: C=CCOc1ccc(Cl)c(F)c1C1CC1CN (single isomer, unassigned; (+))
- Emax [3]: 90%

SMILES: C=CCOc1ccc(Cl)c(Cl)c1C1CC1CN (stereo in doubt; (-)-22f)
- Emax [3]: 93%

SMILES: COc1cc(Cl)c(Cl)cc1C1CC1CN (stereo in doubt; (-)-20e)
- Emax [2]: 75%
- Emax [3]: 89%

SMILES: COc1cc(Cl)c(Cl)cc1C1CC1CN (single isomer, unassigned; (+))
- Emax [2]: 85%
- Emax [3]: 95%

SMILES: NCC1CC1c1cc(Cl)c(Cl)cc1OCCF (single isomer, unassigned; (-))
- Emax [3]: 75%

SMILES: COc1cc(F)c(F)cc1C1CC1CN (single isomer, unassigned; (-)) [listing 2 of 2 here]
- Emax [1]: 59%
- Emax [3]: 104%

SMILES: COc1ccc(F)c(F)c1C1CC1CN (stereo in doubt; (-)-20b)
- Emax [1]: 62%
- Emax [2]: 72%
- Emax [3]: 108%

SMILES: NCC1CC1c1c(OCCF)ccc(F)c1Cl (stereo in doubt; (-)-21g)
- Emax [3]: 80%

SMILES: C=CCOc1cc(Cl)c(Cl)cc1C1CC1CN (single isomer, unassigned; (+))
- Emax [3]: 88%

SMILES: COc1ccc(F)c(F)c1C1CC1CN (single isomer, unassigned; (+)) [listing 2 of 2 here]
- Emax [1]: 64%
- Emax [2]: 79%
- Emax [3]: 108%

SMILES: C=CCOc1ccc(F)c(Cl)c1C1CC1CN (single isomer, unassigned; (-)) [listing 2 of 2 here]
- Emax [3]: 89%

SMILES: NCC1CC1c1c(OCCF)ccc(Cl)c1F (single isomer, unassigned; (-))
- Emax [3]: 80%

SMILES: COc1ccc(Cl)c(Cl)c1C1CC1CN (stereo in doubt; (+)-20f)
- Emax [1]: 26%
- Emax [2]: 78%
- Emax [3]: 98%

SMILES: C=CCOc1cc(F)c(Cl)cc1C1CC1CN (single isomer, unassigned; (+)) [listing 2 of 2 here]
- Emax [1]: 34%
- Emax [3]: 87%

SMILES: C=CCOc1cc(Cl)c(Cl)cc1C1CC1CN (stereo in doubt; (-)-22e)
- Emax [3]: 84%
